In ChEMBL document CHEMBL1140069, “In vitro antifungal activity of polyfunctionalized 2-(hetero)arylquinolines prepared through imino Diels-Alder reactions” (2008):

How the values were obtained:
Type in all cases: functional
Candida albicans [1] = experiment: Antimicrobial activity against Candida albicans C129 isolate at 100 ug/ml after 24 hrs
Summary of the method: (§1)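 Growth-inhibition microplate test. Strains are grown on Sabouraud-chloramphenicol agar for 48 h at 30 °C, and inoculum is added to RPMI-1640 containing compound at a final 100–6.25, with DMSO ≤2%. Each strain has a growth control (same DMSO, no compound) and a sterility control.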

Candida albicans [2] = experiment: Antimicrobial activity against Candida albicans C129 isolate at 6.25 ug/ml after 24 hrs; summary of the method: as §1
Candida albicans [3] = experiment: Antimicrobial activity against Candida albicans C128 isolate at 12.5 ug/ml after 24 hrs; summary of the method: as §1
Candida tropicalis [4] = experiment: Antimicrobial activity against Candida tropicalis C131 isolate at 6.25 ug/ml after 24 hrs
Summary of the method: (§2)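 Percent growth inhibition in 96-well microplates. Compound stocks in DMSO (≤2%) were diluted in RPMI-1640 to final 100–6.25 µg/mL, and 100 µL inoculum was added (final 200 µL). Controls were a growth well (inoculum with matching DMSO, no compound) and a sterility well (no inoculum). Inhibition was calculated against growth and sterility wells.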

Candida albicans [5] = experiment: Antimicrobial activity against Candida albicans C126 isolate at 100 ug/ml after 24 hrs; summary of the method: as §1
Candida parapsilosis [6] = experiment: Antimicrobial activity against Candida parapsilosis C124 isolate at 100 ug/ml after 24 hrs; conditions: Lodderomyces parapsilosis; summary of the method: as §2
Nakaseomyces glabratus [7] = experiment: Antimicrobial activity against Candida glabrata C115 isolate at 100 ug/ml after 24 hrs; summary of the method: as §1
Candida parapsilosis [8] = experiment: Antimicrobial activity against Candida parapsilosis C124 isolate at 50 ug/ml after 24 hrs; conditions: Lodderomyces parapsilosis; summary of the method: as §2
Nakaseomyces glabratus [9] = experiment: Antimicrobial activity against Candida glabrata C115 isolate at 12.5 ug/ml after 24 hrs; summary of the method: as §1
Candida parapsilosis [10] = experiment: Antimicrobial activity against Candida parapsilosis C124 isolate at 6.25 ug/ml after 24 hrs; conditions: Lodderomyces parapsilosis; summary of the method: as §2
Candida albicans [11] = experiment: Antimicrobial activity against Candida albicans C129 isolate at 25 ug/ml after 24 hrs; summary of the method: as §1
Candida parapsilosis [12] = experiment: Antimicrobial activity against Candida parapsilosis C124 isolate at 25 ug/ml after 24 hrs; conditions: Lodderomyces parapsilosis; summary of the method: as §2
Pichia kudriavzevii [13] = experiment: Antimicrobial activity against Candida krusei C117 isolate at 100 ug/ml after 24 hrs; summary of the method: as §2
Nakaseomyces glabratus [14] = experiment: Antimicrobial activity against Candida glabrata C115 isolate at 6.25 ug/ml after 24 hrs; summary of the method: as §2
Candida tropicalis [15] = experiment: Antimicrobial activity against Candida tropicalis C131 isolate at 50 ug/ml after 24 hrs; summary of the method: as §2
Candida albicans [16] = experiment: Antimicrobial activity against Candida albicans C127 isolate at 100 ug/ml after 24 hrs; conditions: C127, 24 h; summary of the method: as §1
Pichia kudriavzevii [17] = experiment: Antimicrobial activity against Candida krusei C117 isolate at 12.5 ug/ml after 24 hrs; summary of the method: as §2
Candida albicans [18] = experiment: Antimicrobial activity against Candida albicans C126 isolate at 12.5 ug/ml after 24 hrs; summary of the method: as §1
Nakaseomyces glabratus [19] = experiment: Antimicrobial activity against Candida glabrata C115 isolate at 50 ug/ml after 24 hrs; summary of the method: as §2
Candida tropicalis [20] = experiment: Antimicrobial activity against Candida tropicalis C131 isolate at 12.5 ug/ml after 24 hrs; summary of the method: as §2
Candida albicans [21] = experiment: Antimicrobial activity against Candida albicans C126 isolate at 6.25 ug/ml after 24 hrs; summary of the method: as §1
Pichia kudriavzevii [22] = experiment: Antimicrobial activity against Candida krusei C117 isolate at 25 ug/ml after 24 hrs; summary of the method: as §2
Candida albicans [23] = experiment: Antimicrobial activity against Candida albicans C130 isolate at 50 ug/ml after 24 hrs; summary of the method: as §1
Candida albicans [24] = experiment: Antimicrobial activity against Candida albicans C127 isolate at 12.5 ug/ml after 24 hrs; conditions: C127, 24 h; summary of the method: as §1
Candida albicans [25] = experiment: Antimicrobial activity against Candida albicans C130 isolate at 25 ug/ml after 24 hrs; summary of the method: as §1
Candida albicans [26] = experiment: Antimicrobial activity against Candida albicans C128 isolate at 100 ug/ml after 24 hrs; summary of the method: as §1
Candida albicans [27] = experiment: Antimicrobial activity against Candida albicans C130 isolate at 100 ug/ml after 24 hrs; summary of the method: as §1

| Compound | inhibition at 100 µg/mL (Candida albicans [1]) | inhibition at 6.25 µg/mL (Candida albicans [2]) | inhibition at 12.5 µg/mL (Candida albicans [3]) | inhibition at 6.25 µg/mL (Candida tropicalis [4]) | inhibition at 100 µg/mL (Candida albicans [5]) | inhibition at 100 µg/mL (Candida parapsilosis [6]) | inhibition at 100 µg/mL (Nakaseomyces glabratus [7]) | inhibition at 50 µg/mL (Candida parapsilosis [8]) | inhibition at 12.5 µg/mL (Nakaseomyces glabratus [9]) | inhibition at 6.25 µg/mL (Candida parapsilosis [10]) | inhibition at 25 µg/mL (Candida albicans [11]) | inhibition at 25 µg/mL (Candida parapsilosis [12]) | inhibition at 100 µg/mL (Pichia kudriavzevii [13]) | inhibition at 6.25 µg/mL (Nakaseomyces glabratus [14]) | inhibition at 50 µg/mL (Candida tropicalis [15]) | inhibition at 100 µg/mL (Candida albicans [16]) | inhibition at 12.5 µg/mL (Pichia kudriavzevii [17]) | inhibition at 12.5 µg/mL (Candida albicans [18]) | inhibition at 50 µg/mL (Nakaseomyces glabratus [19]) | inhibition at 12.5 µg/mL (Candida tropicalis [20]) | other results |
| --- | --- | --- | --- | --- | --- | --- | --- | --- | --- | --- | --- | --- | --- | --- | --- | --- | --- | --- | --- | --- | --- |
| Cc1cc(-c2ccncc2)nc2ccccc12 | 85% | 0% | 0% | 22% | 69% | 55% | 75% | 5% | 1% | 0% | 50% | 0% | 66% | 0% | 75% | 80% | 0% | 0% | 4% | 54% | inhibition at 6.25 µg/mL (Candida albicans [21]): 0%; inhibition at 25 µg/mL (Pichia kudriavzevii [22]): 0%; inhibition at 50 µg/mL (Candida albicans [23]): 84%; inhibition at 12.5 µg/mL (Candida albicans [24]): 0%; inhibition at 25 µg/mL (Candida albicans [25]): 48%; inhibition at 100 µg/mL (Candida albicans [26]): 88%; inhibition at 100 µg/mL (Candida albicans [27]): 84% |
| c1ccc2nc(-c3ccncc3)ccc2c1 | 85% | 0% | 0% | 22% | 69% | 55% | 75% | 5% | 1% | 0% | 50% | 0% | 66% | 0% | 75% | 80% | 0% | 0% | 4% | 54% | inhibition at 6.25 µg/mL (Candida albicans [21]): 0%; inhibition at 25 µg/mL (Pichia kudriavzevii [22]): 0%; inhibition at 50 µg/mL (Candida albicans [23]): 84%; inhibition at 12.5 µg/mL (Candida albicans [24]): 0%; inhibition at 25 µg/mL (Candida albicans [25]): 48%; inhibition at 100 µg/mL (Candida albicans [26]): 88%; inhibition at 100 µg/mL (Candida albicans [27]): 84% |
